{"data": "Results pooled from the literature", "target": "Receptor-interacting serine/threonine-protein kinase 2 (RIPK2, Homo sapiens, UniProt O43353)", "note": "Each line is one published result; the experiments were not run side by side."}
{"Structure (SMILES)": "CC(C)(C)c1cc(C=C(C#N)C#N)cc(Br)c1O", "test": "enzyme activity, inhibitor", "setting": "0.5 µM", "measurement": "remaining activity", "result": "32.8%"}
{"Structure (SMILES)": "Cn1cc(-c2cccc(N3CCc4c(sc5c4CC(C)(C)C5)C3=O)c2CO)cc(Nc2ccncn2)c1=O", "test": "enzyme activity, inhibitor", "setting": "1 µM", "measurement": "inhibition", "result": "1%"}
{"Structure (SMILES)": "N#CC1(c2ccccn2)CCN(Cc2cc(C(=O)O)c(=O)n3ccccc23)CC1", "test": "cell-free assay, competition with immobilised ligand", "setting": "1 µM", "measurement": "remaining binding", "result": "92%"}
{"Structure (SMILES)": "COc1ncccc1-c1cnn2ccc(N3CCN(C(=O)OC(C)C)CC3)nc12", "test": "binding, competition with immobilised ligand", "setting": "1 µM", "measurement": "remaining binding", "result": "51%"}
{"Structure (SMILES)": "Cn1cc(-c2cc(F)cc(N3CCn4c(cc5c4CCCC5)C3=O)c2CO)cc(Nc2ccc(N3CCN(C4COC4)CC3)cn2)c1=O", "test": "enzyme activity, inhibitor", "setting": "0.1 µM", "measurement": "inhibition", "result": "-5%"}
{"Structure (SMILES)": "Cc1nn(C)cc1-c1nc2c(N3CCN(Cc4ccc(Cl)cc4)CC3)c(Cl)cnc2[nH]1", "test": "binding, competition with immobilised ligand", "setting": "1 µM", "measurement": "remaining binding", "result": "100%"}
{"Structure (SMILES)": "Nc1ncc(-c2nc(N3CCOCC3)nc(N3CCOCC3)n2)c(C(F)F)n1", "test": "binding, competition with immobilised ligand", "setting": "10 µM", "measurement": "remaining binding", "result": "100%"}
{"Structure (SMILES)": "Cn1cncc1[C@@](O)(COc1ccc(C#N)cc1-c1ccc(OC(F)(F)F)cc1)c1ccc(C#N)cc1", "test": "cell-free assay, competition with immobilised ligand", "setting": "1 µM", "measurement": "remaining binding", "result": "100%"}
{"Structure (SMILES)": "O=c1[nH]c2ccccc2n1C1CCN(Cc2ccc(-c3[nH]c4cc5ncnc5cc4nc3-c3ccccc3)cc2)CC1", "test": "cell-free assay", "setting": "0.5 µM", "measurement": "remaining signal", "result": "89.2%"}
